# Laboratory results reported in publication PMC7992179 (ACS Omega, 2021).
# Several values for one entry are separate records, joined by “and”; a condition that tells them apart may be missing. Equal entries are not always repeated.
# Assays:
# PTZ-induced convulsions = PTZ-induced convulsions in mice; type: in vivo; conditions: for average duration of seizure / latency time / seizure score / mortality: 5 mg/kg i.p., PTZ 70 mg/kg i.p., n = 10; for average duration of seizure / latency time / seizure score: mean ± SEM; for enhancement of latency time of PTZ-induced seizures compared with the standard LTG drug: vs LTG
# In short: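 Overnight-fasted albino mice (n = 10 per group) received test compound at 5 mg/kg i.p., suspended in carboxymethylcellulose and sonicated. Controls were vehicle, PTZ alone and lamotrigine (dose-finding at 1–5 mg/kg). Clonic seizures were induced with PTZ 70 mg/kg i.p. Recorded: latency, convulsion duration, number of convulsions, protection, and a 0–6 seizure score (6 = death). Mean ± SEM; one-way ANOVA with Dunnett's test versus the PTZ group.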
# MCF-7 cell line = assay: MTT cytotoxicity assay in MCF-7 cells; type: cell-based, human; conditions: for % inhibition/stimulation: conc. 30 μM
# In short: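 MCF-7 cells grown in Eagle's MEM with 10% FBS, 1% penicillin/streptomycin, 0.1 mM non-essential amino acids, 10 μg/mL insulin and 1 mM sodium pyruvate at 37 °C, 5% CO2. Trypsin/EDTA-harvested cells were seeded at 6 × 10^4 cells/mL and incubated overnight. Test compound (1–30 μM, or a fixed 30 μM screen against doxorubicin) was applied for 48 h. MTT 0.5 mg/mL for 4 h, DMSO, A570; % inhibition and IC50.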
# [1] = tested on: motor coordination on rotating rod; assay: Neurotoxicity / minimal motor impairment, rotating rod; type: in vivo; conditions: rod observed 5 min, mean ± SEM, 10 mice
# In short: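 White albino mice of either sex, 8–10 weeks, 25–35 g, were trained on a rotating rod (2.5 cm diameter, 25 cm high). After i.p. dosing (10, 30 or 50 mg/kg), motor coordination was scored over 5 min at 30 min and 4 h. Neurotoxicity meant failure to stay on the rod for 1 min. 10 mice per group; mean ± SEM.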
Compound,average duration of seizure (PTZ-induced convulsions) [s],latency time (PTZ-induced convulsions) [s],seizure score (PTZ-induced convulsions) [counts],mortality (PTZ-induced convulsions) [counts],enhancement of latency time of PTZ-induced seizures compared with the standard LTG drug (PTZ-induced convulsions; 5 mg/kg) [%],"IC50 ± SD (MCF-7 cell line; MCF-7, 1–30 μM, 48 h, MTT)","% inhibition/stimulation (MCF-7 cell line; 48 h, MTT) [%]",time on Rod ([1]; dose 10 mg/kg i.p.) [s],time on Rod ([1]; dose 30 mg/kg i.p.) [s],time on Rod ([1]; dose 50 mg/kg i.p.) [s],protection against PTZ-induced convulsions (PTZ-induced convulsions; dose of 5 mg/kg) [%],"IC50 (MCF-7 cell line; read-out: IC50 ± SD, MCF-7, 1–30 μM, 48 h, MTT) [µM]","time on Rod ([1]; dose 50 mg/kg i.p., 50 mg/kg)",latency time (PTZ-induced convulsions; listed as LTG control) [s],"decrease in the time duration of convulsions as compared to PTZ (negative control) (PTZ-induced convulsions; 5 mg/kg, vs PTZ negative control) [%]",mice protected from clonic convulsions (PTZ-induced convulsions; LTG monotherapy 5 mg/kg) [%],"highest nonprotective dose in the PTZ model (PTZ-induced convulsions; monotherapy, doses 1-5 mg/kg tested against clonic convulsions) [mg/kg]","time on Rod ([1]; dose 10 mg/kg i.p., 10 mg/kg) [s]","time on Rod ([1]; dose 30 mg/kg i.p., 30 mg/kg) [s]","inhibition at 30 µM (MCF-7 cell line; Homo sapiens, MCF7, 48 h, read-out: % inhibition/stimulation) [%]"
"2,2′-{[6-(2,3-Dichlorophenyl)-1,2,4-Triazine-3,5-Diyl]bis[azanylylidene(E)methanylylidene]}diphenol Zinc Chloride Coordinate Complex [4b]",81.5 ± 2.1,240.0 ± 10.3,10.0 ± 6.5,0.0,13,inactive,0.00,105.0 ± 98.5,80.6 ± 78.6,54.26 ± 42.3,–,–,–,–,–,–,–,–,–,–
"2,2′-{[6-(2,3-Dichlorophenyl)-1,2,4-triazine-3,5-diyl]bis[azanylylidene(E)methanylylidene]}diphenol Copper Acetate Coordinate Complex [5b]",97.5 ± 28.3,250.0 ± 88.3,11.0 ± 2.4,1,18,inactive,0.00,116.7 ± 94.3,100.0 ± 86.3,75.83 ± 54.3,90,–,–,–,–,–,–,–,–,–
"2,2′-{[6-(2,3-Dichlorophenyl)-1,2,4-triazine-3,5-diyl]bis[azanylylidene(E)methanylylidene]}diphenol Dibutyl Tin Dichloride Coordinate Complex [7b]",99 ± 7.1,190.0 ± 70.1,12.0 ± 1.5,0.0,–,inactive,0.00,80.0 ± 27.6,68.9 ± 25.7,45.64 ± 19.3,–,–,–,–,–,–,–,–,–,–
"2,2′-{[6-(2,3-Dichlorophenyl)-1,2,4-triazine-3,5-diyl]bis[azanylylidene(E)methanylylidene]}diphenol Silver Nitrate Coordinate Complex [6b]",95 ± 10.5,330.0 ± 67.8,12.0 ± 1.8,0.0,56,–,101.2,153.3 ± 92.7,146.3 ± 90.9,130.0 ± 91.7,–,11.9 ± 0.27,–,–,–,–,–,–,–,–
"4-{[(3-{(E)-[(4-Hydroxy-3-methoxyphenyl)methylidene]amino}-6-(2,3-dichlorophenyl)-1,2,4-triazin-5-yl)imino]methyl}-2-methoxyphenol Copper Acetate Coordinate Complex [5c]",115 ± 10.0,230.0 ± 70.1,10.0 ± 2.6,0.0,8,inactive,0.00,121.7 ± 98.3,90.0 ± 85.6,75.64 ± 52.7,–,–,–,–,–,–,–,–,–,–
"4-{[(3-{(E)-[(4-Hydroxy-3-methoxyphenyl)methylidene]amino}-6-(2,3-dichlorophenyl)-1,2,4-triazin-5-yl)imino]methyl}-2-methoxyphenol Dibutyl Tin Dichloride Coordinate Complex [7c]",125 ± 15.3,160.0 ± 49.0,11.0 ± 1.6,0.0,–,inactive,0.00,190.0 ± 74.6,167.4 ± 89.8,–,–,–,140.5 ± 94.9 s and 140.5 ± 94.0 s,–,–,–,–,–,–,–
"4-{[(3-{(E)-[(4-Hydroxy-3-methoxyphenyl)methylidene]amino}-6-(2,3-dichlorophenyl)-1,2,4-triazin-5-yl)imino]methyl}-2-methoxyphenol Zinc Chloride Coordinate Complex [4c]",81.5 ± 1.5,250.0 ± 10.3,14.0 ± 3.7,0.0,18,inactive,0.00,80.0 ± 75.3,50.6 ± 42.5,30.65 ± 25.7,–,–,–,–,–,–,–,–,–,–
"Oc1ccccc1/C=N/c1nnc(-c2cccc(Cl)c2Cl)c(/N=C/c2ccccc2O)n1 [3b, 2,2′-{[6-(2,3-Dichlorophenyl)-1,2,4-triazine-3,5-diyl]bis[azanylylidene(E)methanylylidene]}diphenol]",–,–,–,–,–,–,–,110.8 ± 98.6,90.5 ± 82.3,65.97 ± 54.9,–,–,–,–,–,–,–,–,–,–
"COc1cc(C=Nc2nc(/N=C/c3ccc(O)c(OC)c3)nnc2-c2cccc(Cl)c2Cl)ccc1O [3c, 4-{[(3-{(E)-[(4-Hydroxy-3-methoxyphenyl)methylidene]amino}-6-(2,3-dichlorophenyl)-1,2,4-triazin-5-yl)imino]methyl}-2-methoxyphenol]",–,–,–,–,–,–,–,140.7 ± 92.4,126.4 ± 88.0,100.0 ± 82.3,–,–,–,–,–,–,–,–,–,–
"Nc1nnc(-c2cccc(Cl)c2Cl)c(N)n1 [LTG, 3,5-diamino-6-(2,3-dichlorophenyl)-1,2,4-triazine, reference compound]",90 ± 3.5,~212,11.0 ± 2.3,0.0,–,–,–,290.0 ± 16.7,245.8 ± 15.4,200.7 ± 13.7,–,–,–,211.7 ± 98.1,42,6,5,–,–,–
"C1CCc2nnnn2CC1 [PTZ, pentylenetetrazole, reference compound]",–,–,–,–,–,–,–,–,–,–,–,–,7.7 ± 2.4 s,–,–,–,–,16.67 ± 8.165,10.46 ± 1.654,–
"COc1cccc2c1C(=O)c1c(O)c3c(c(O)c1C2=O)C[C@@](O)(C(=O)CO)C[C@@H]3O[C@H]1C[C@H](N)[C@H](O)[C@H](C)O1 [doxorubicin (DOX), doxorubicin, reference compound]",–,–,–,–,–,–,–,–,–,–,–,–,–,–,–,–,–,–,–,101
"(1E,2Z)-N-[6-(2,3-Dichlorophenyl)-5-{(E)-[(2E)-3-phenylprop-2-en-1-ylidene]amino}-1,2,4-triazin-3-yl]prop-2-en-1-imine Copper Acetate Coordinate Complex [5a]",81.5 ± 2.1,170.0 ± 45.2,11.0 ± 1.9,0.0,–,inactive,0.00,76.7 ± 19.7,55.9 ± 12.9,40.9 ± 10.7,–,–,–,–,–,–,–,–,–,–
